Assay results from different studies.
NT5E: 5'-nucleotidase (NT5E, Homo sapiens, UniProt P21589)
MAP4K5: Mitogen-activated protein kinase kinase kinase kinase 5 (MAP4K5, Homo sapiens, UniProt Q9Y4K4)
XDH: Xanthine dehydrogenase/oxidase (XDH, Bos taurus, UniProt P80457)
PDGFRA: Platelet-derived growth factor receptor alpha (PDGFRA, Homo sapiens, UniProt P16234)

SMILES | target | assay | conditions | quantity | result
COC(=O)c1ccc(NC(=O)c2sc3nc(-c4ccccc4)cc(C(F)(F)F)c3c2N)cc1 | NT5E | enzyme activity, inhibitor, HPLC | 10 µM | inhibition | 94%
NC/C(=C\F)COc1cccc(Cn2c(=S)[nH]c(=O)c3[nH]cnc32)c1 | Lactoperoxidase (LPO, Bos taurus, UniProt P80025) | enzyme activity, inhibitor | 20 µM | remaining activity | 14.2%
Cc1cc(C)c(C#N)c(SCC(=O)Nc2ccon2)n1 | NT5E | enzyme activity, inhibitor | 10 µM | inhibition | 3%
C1=C/COCc2cc(ccc2OCCN2CCCC2)Nc2nccc(n2)-c2cccc(c2)COC/1 | MAP4K5 | binding | 0.1 µM | remaining binding | 90%
Oc1ncnc2[nH]ncc12 | XDH | enzyme activity, inhibitor | 250 µg/mL | inhibition | 99.3%
N#Cc1ccc(NC(=O)Nc2ccccc2)cc1 | PDGFRA | cell-free assay, competition with immobilised ligand | 25 µM | remaining binding | 92%
O=C(NS(=O)(=O)c1ccccc1)c1cc2ccccc2n1Cc1ccc(Br)c2ccccc12 | XDH | enzyme activity, inhibitor, absorbance | 10 µM | inhibition | 20.3%
CCCCC(=O)Nc1ccc(-c2ccc3ncn(CCC)c(=O)c3c2)cn1 | MAP4K5 | binding, competition with immobilised ligand | 0.5 µM | remaining binding | 92%
Cc1cc(C)c(C#N)c(SC=CC(=O)Nc2ccon2)n1 | NT5E | enzyme activity, inhibitor | 10 µM | inhibition | 34%
CC(C)(O)c1coc(S(=O)(=O)NC(=O)c2cc3ccccc3n2Cc2ccc(Br)c3ccccc23)c1 | XDH | enzyme activity, inhibitor, absorbance | 10 µM | inhibition | 1.21%
COc1ccc2oc(-c3ccc4nc(N)oc4c3)c/c(=N\c3ccccc3NC(=O)CCN)c2c1 | Platelet-derived growth factor receptor alpha (PDGFRA, Homo sapiens, UniProt P16234, D842V) | enzyme activity, inhibitor | 1 µM | remaining activity | 91%
Cc1cc(C)c(C#N)c(SCC(=O)Nc2cccnc2)n1 | NT5E | enzyme activity, inhibitor | 10 µM | inhibition | 5%
C#Cc1cnc(Nc2ccnc(CO)c2)nc1Nc1ccccc1S(C)(=O)=NC#N (stereo not drawn) | PDGFRA | cell-free assay | 1 µM | remaining signal | 58%
COCCOCCOCCNC(=O)CSc1nc(-c2ccccc2)cc(C(F)(F)F)c1C#N | NT5E | enzyme activity, inhibitor | 10 µM | inhibition | -20%
CC(=O)ON=C1C=CC(=C(C#N)c2ccccc2)C=C1 | Dual specificity tyrosine-phosphorylation-regulated kinase 1A (Dyrk1a, Rattus norvegicus, UniProt Q63470) | enzyme activity, inhibitor, ADP detection | 20 µM | activity vs control | 101%
